Variants at the floor of the assay were thinned out.

B1: tRNA (parent)
chain: GUUCCGUUGGCGUAAUGGUAACGCGUCUCCCUCCUAAGGAGAAGACUGCGGGUUCGAGUCCCGUACGGAACG

In this series the parent is B1. The experiment in a line: yeast fitness relative to wild type (ratio to wild type); higher = fitter; tRNA-Arg(CCU), competitive growth, 37 C, YPD. In short, it runs like this: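 Gene amplicons from the start population and from each of six end populations were read by 100-nucleotide paired-end sequencing. Those end populations came from pooled Saccharomyces cerevisiae strains carrying tRNA-Arg(CCU) gene variants at the native locus, competed in YPD at 37°C for 24 hours. Fitness relative to wild type was worked out from changes in genotype frequencies. Genotypes needed ≥ 100 starting reads, and estimates < 0.5 were set to 0.5.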
Turning to U3G A45G U54C, the yeast fitness came out at 0.678.

As for U13A A45C C49A A65U, the yeast fitness was not above 0.5.

In the case of U16G A45U G50A A69C, the yeast fitness is 0.631.

U3A C4U C33G C34G A57U: the yeast fitness was 0.63.

As to C29U G44C U54A, the yeast fitness was 0.55.

Regarding A21G G23A C66G, the yeast fitness was not above 0.5.

Take C11U G12A G51C C62U: the yeast fitness was not above 0.5.

On to G9A A40G U64C, for which the yeast fitness stood at 0.722.

Consider C4G C22U C34G A36U G67A, for which the yeast fitness was not above 0.5.

Consider A14U G17C A70G, for which the yeast fitness is not above 0.5.

As to A21G C29U A36U A43U C62A, the yeast fitness amounted to 0.559.

On to U7C G63C, for which the yeast fitness was 0.611.

On to G25C C30A, for which the yeast fitness came out at 0.792.

Turning to C4G G17A C55U A70G, the yeast fitness was not above 0.5.

For U13C C22U A45U, the yeast fitness stood at 0.713.

As to U8A A14G C46U G50C C55U A57U C62G A70U, the yeast fitness is not above 0.5.

For G9C U28C A42U, the yeast fitness amounted to 0.647.

Consider G6C U26C A43C A57G C66U, for which the yeast fitness was not above 0.5.

On to G6C A15G G56C, for which the yeast fitness is not above 0.5.

With C4U C5A A36C A42G G52A, the yeast fitness was found to be 0.578.

On to U3C A40U A45U G52A, for which the yeast fitness is not above 0.5.

With C24G G44A C46U U53C C62U, the yeast fitness is not above 0.5.

For U8C C27G A42G C60U U64A C66A G68A A69G, the yeast fitness came out at 0.543.

For G6A C22G C24U U47A A70C, the yeast fitness is not above 0.5.

For A21U A37U A40U G50C G56C, the yeast fitness is not above 0.5.

U7G U28C G41C G58C: the yeast fitness was not above 0.5.

For C4U A14C C22U C34U, the yeast fitness was not above 0.5.

As to U3A C4U C33G C34G U54A, the yeast fitness was not above 0.5.

On to G12C C22G C55U, for which the yeast fitness worked out at 0.581.

Consider U3C C4U A15G U26A U32A C62U G67C, for which the yeast fitness worked out at 0.613.

With A14G C22A C27A C29U A42C G63C, the yeast fitness is not above 0.5.

For U7A G67U, the yeast fitness is 0.771.

As to G10C A43C C46G C55G A65U, the yeast fitness was 0.547.

In the case of A42G G48A, the yeast fitness is 0.863.

In the case of G12C C29G, the yeast fitness is 0.58.

As for G9A U16C A21G A42G, the yeast fitness is not above 0.5.

In the case of U7A C27U C55U, the yeast fitness is not above 0.5.

With A20G G23C C31U A57U C66U, the yeast fitness is not above 0.5.

Turning to C4U C11G G51A U59A C62G, the yeast fitness is not above 0.5.

On to C5U U7G C24U C34G A37C A42U C66U, for which the yeast fitness is not above 0.5.

On to C5U G17C C24G G38C G51C U59G, for which the yeast fitness is not above 0.5.

For U19C G50A, the yeast fitness was found to be 0.833.

For A14G G18A C55U, the yeast fitness is not above 0.5.

Regarding A43C C62A A69C, the yeast fitness came to 0.633.

With U32C G68U, the yeast fitness stood at 0.877.

With C4U G17A U19G A21G A43G, the yeast fitness is 0.554.

In the case of A43U G51C A57C C60G G67A, the yeast fitness is 0.663.

As to G12A U13C A15C C46G, the yeast fitness is not above 0.5.

C11U A45U G58U: the yeast fitness came out at 0.562.

Turning to G41C C66A, the yeast fitness worked out at 0.621.

With C5A A20G G39C G52A, the yeast fitness is 0.593.

In the case of U2C C4U G10C A57C, the yeast fitness is not above 0.5.

Turning to C5U C22U C30G C55U, the yeast fitness was not above 0.5.

With U19C A20U C55A, the yeast fitness was not above 0.5.

As for U19A U47A G52C, the yeast fitness is not above 0.5.

For the variant G25A C34A A36C G51C, the yeast fitness was not above 0.5.

For G12A C24G G68A, the yeast fitness was not above 0.5.

Consider U19A C24G C29U G52C U64G, for which the yeast fitness is not above 0.5.

As for U13C A15C C46G A69C, the yeast fitness was not above 0.5.

With C4G G17A G58C C60U A69U, the yeast fitness is not above 0.5.

G6A U26G A36U: the yeast fitness was not above 0.5.

As to G44A A45G G51C, the yeast fitness was not above 0.5.

C11A C27G C62U G68A: the yeast fitness is not above 0.5.

Consider C34G A43U G48C, for which the yeast fitness was not above 0.5.

G10C A15U C29G C46U G51C C66U: the yeast fitness was not above 0.5.

For the variant A40U A42C G44A G51A A65G, the yeast fitness was found to be 0.542.

For the variant C5U A40G A45U, the yeast fitness stood at 0.638.

As to A15C C34G A37U C46G A69U, the yeast fitness is not above 0.5.

Take G10A C11G A69C A70G: the yeast fitness is not above 0.5.

Regarding G9A G39A A45G G50A, the yeast fitness was not above 0.5.

Turning to C5U C22G C31G U54G, the yeast fitness was not above 0.5.

Consider G25A U26A, for which the yeast fitness stood at 0.839.

With U28C A42C C60U, the yeast fitness turned out to be 0.589.

On to U19A C22G C24U C33G A36G, for which the yeast fitness is 0.581.

Turning to U16A G63A, the yeast fitness was found to be 0.798.

As to G6A C22G A57C C66A, the yeast fitness was not above 0.5.

Turning to C11U U13C C24A A43C G50C C60G A70U, the yeast fitness stood at 0.567.

With G39U A45C, the yeast fitness amounted to 0.851.

For the variant G6A G17A U32C, the yeast fitness was not above 0.5.

As for U8C G25C G38C C49U A57U C66A, the yeast fitness was not above 0.5.

Take C34G C61U A70U: the yeast fitness was 0.639.

As for C29U C34U A57C U64C, the yeast fitness was determined as 0.549.

Consider C4U A42U, for which the yeast fitness amounted to 0.944.

C22U U28G A45G G67U: the yeast fitness is not above 0.5.

Consider C5G C33A G41C, for which the yeast fitness is not above 0.5.

With C24A U64C, the yeast fitness stood at 0.706.

As for G18A U47C C62A, the yeast fitness was not above 0.5.

As to A15G U28C U35A G38A C46G C62U G67U, the yeast fitness was not above 0.5.

With C5G C27G C34G G63C C66U, the yeast fitness is not above 0.5.

Consider G10A C31A C61U, for which the yeast fitness is not above 0.5.

In the case of G25A C49G, the yeast fitness is 0.981.

Turning to C4A U32C C46G C62A, the yeast fitness was not above 0.5.

C30U G67U: the yeast fitness came to 0.83.

In the case of C27U U32A, the yeast fitness was 0.993.

As to U16A C24G C60A C61G, the yeast fitness was not above 0.5.

U16C U32C C49A: the yeast fitness was found to be 0.617.

For the variant A14C G39A, the yeast fitness worked out at 0.754.

With C5U C33G, the yeast fitness turned out to be 0.777.

Turning to U3A C30U, the yeast fitness was determined as 0.822.

In the case of U3G G6A U8C, the yeast fitness is not above 0.5.

On to C11U U19C G23A G25A C55U, for which the yeast fitness is 0.537.

As for C22G C31G C49U, the yeast fitness came to 0.605.

With U2A A14U A21G C46G A57U A69C, the yeast fitness is not above 0.5.

Turning to U7C A37C C60G A65U A70C, the yeast fitness was found to be 0.569.

Regarding U2C G6A A20U C30U A36U C49A, the yeast fitness is not above 0.5.

C27U A40C A57U: the yeast fitness came to 0.606.

On to C5G G25A, for which the yeast fitness was 0.981.

On to U2G C5A A43U C55U G68A, for which the yeast fitness was not above 0.5.

In the case of U8G A20G, the yeast fitness turned out to be 0.544.

Turning to A21G A43U G58C C60A C66U, the yeast fitness is not above 0.5.

As to C30U C62A, the yeast fitness amounted to 0.798.

For the variant A20U U35C A36G C55G, the yeast fitness is 0.578.

On to C4U A21G C31G C34G, for which the yeast fitness turned out to be 0.596.

With C29G U32G, the yeast fitness is not above 0.5.

With A43C A69U, the yeast fitness came to 1.12.

For G6A A14U C22U A37G, the yeast fitness was not above 0.5.

Take G39A A65U: the yeast fitness amounted to 0.791.

Consider U28G C31U A40C A57G, for which the yeast fitness was 0.837.

Turning to A15G C31U C60U, the yeast fitness is 0.543.

On to A20U C30U C31G A43G G44A U47A C49G, for which the yeast fitness was determined as 0.595.

With C5A A21U C24U C27G A70G, the yeast fitness is not above 0.5.

Turning to A14U C29U A37U C49A G67A, the yeast fitness is not above 0.5.

Consider C27G A37C A57C, for which the yeast fitness is not above 0.5.

Take A15C U28A C34G A43U G68C: the yeast fitness is not above 0.5.

For G41C C46U, the yeast fitness was 1.03.

Turning to C5G G67U, the yeast fitness worked out at 0.859.

Consider C5G G12A C31U C49G, for which the yeast fitness was not above 0.5.

As to G18A G25A C46U C55A, the yeast fitness is not above 0.5.

Consider U3A G17A C22U A45G, for which the yeast fitness is not above 0.5.

As to A36U A65C, the yeast fitness came out at 0.596.

Consider A20C C27U C66U G67C, for which the yeast fitness was not above 0.5.

On to A37G G51C, for which the yeast fitness came to 0.601.

As for G10C C27A A42U C46G, the yeast fitness was not above 0.5.

On to G12C C49U A70U, for which the yeast fitness was found to be 0.692.

Regarding C11A U26C C29G C31U G48A, the yeast fitness was not above 0.5.

Take G6A U13G A42C: the yeast fitness is 0.711.

With U35A G52C, the yeast fitness was not above 0.5.

For the variant U26C C27U U59C, the yeast fitness is 0.702.

Consider G10C G39A, for which the yeast fitness was 0.563.

For the variant C31A C55A C61A G63A, the yeast fitness was found to be 0.655.

Regarding U2C C24A U26A U47C C61U, the yeast fitness was found to be 0.628.

For the variant A15U U19G, the yeast fitness came out at 0.631.

On to G9A C29U A65U, for which the yeast fitness is not above 0.5.

On to U3C A20G A43G, for which the yeast fitness stood at 0.744.

Turning to U32G A36U U59C, the yeast fitness was not above 0.5.

In the case of C4A C60U, the yeast fitness was 0.825.

In the case of U16G C34G A42G C49G C62U A69C, the yeast fitness was 0.506.

For the variant C27U U28A A37G C49U A57C G58C, the yeast fitness is 0.683.

As to C4A C46G C61A, the yeast fitness was 0.522.

As to C30G C60A C66U, the yeast fitness was determined as 0.551.

Regarding C4U C11U G67A A69C, the yeast fitness is not above 0.5.

Turning to G25C C34U G41A C49G A69C, the yeast fitness was not above 0.5.

With C5U A21C G44C C46U, the yeast fitness was found to be 0.532.

A37U A65C: the yeast fitness turned out to be 0.739.

On to C4U A42G U47C G58A, for which the yeast fitness is not above 0.5.

On to A15U A40G G52C C62G, for which the yeast fitness was not above 0.5.

As to C4A C11U U32A G38C U47A U53G, the yeast fitness is 0.56.

Turning to C5G C11U A42U G68A, the yeast fitness is not above 0.5.

On to A37U A57C U64G, for which the yeast fitness is not above 0.5.

On to G63A A65U, for which the yeast fitness is 0.945.

In the case of C4A U16A A43C C46U, the yeast fitness is not above 0.5.

Turning to G9C C24A C34A C46G, the yeast fitness was not above 0.5.

Turning to A36C G63A, the yeast fitness is 0.704.

Regarding A14C A21G U53A, the yeast fitness is not above 0.5.

As to C11G C30U A37C C46U, the yeast fitness stood at 0.664.

On to A14U C49U, for which the yeast fitness came out at 0.629.

Consider U3C C4A U16C G17A, for which the yeast fitness was not above 0.5.

The values above are taken from the RNAGym collection of RNA variant scans (doi:10.1126/science.aae0568).
